NR2E3 ag-1 = human photoreceptor-specific nuclear receptor agonism | AID 602229 | hit rate 0.35% among 360,000 | CHO-S Gal4-NCOR/VP16-NR2E3 two-hybrid, luciferase | inhibition of corepressor binding, % at 3.98 µM | Q9Y5X4;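 active = inhibition above the mean of all tested compounds plus 3 SD, cut at about 70% in these data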;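 also: 0% = DMSO with NR2E3 transfected cells and 100% = cells lacking NR2E3 construct; higher means lower luciferase signal from less NR2E3 corepressor binding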
PG9 binder = PG9 antibody binding by small molecule; inhibition, % at 6.7 µM; AID 624416; TR-FRET gp120-PG9 antibody binding; hit rate 0.43% among 360,000; in the data active = inhibition above about 8.5%
NR2E3 ag-2 = agonists of human nuclear receptor NR2E3. Q9Y5X4. GST-NR2E3/biotin-RetCOR TR-FRET, 1536-well. inhibition of corepressor binding, % at 4.78 µM. hit rate 0.12% among 320,000. AID 2300;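 active = percent inhibition above the cutoff of mean plus 3 SD of all tested compounds, set per screening campaign, cut at about 20% in these data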;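 also: 0% = DMSO wells and 100% = biotin wells as full block of FRET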
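Material: NR2E3–RetCOR corepressor complex | Quantity: 1.35 nM GST-tagged NR2E3 final | Schedule: 5 h at 4 °C | Replication: Singlicate compound wells | Reagent: RetCOR corepressor, biotinylated, 7 nM | Controls: Biotin wells as high control, 0.6% DMSO wells as low control | Signal: TR-FRET, Eu(K)-anti-GST donor, streptavidin-D2 acceptor, ex 340, em 617/671 nm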
NR1D1 modulator = Rev-erb alpha (human) modulation; Rev-erbα–FITC-DNA binding, fluorescence polarization, 90 min; activity, % at 10 µM; hit rate 0.79% among 370,000; AID 1259318;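 active = activity above about 14%, limit read from the data; passing the limit was not always enough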;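 also: 0% = DMSO wells with 35 nM protein and 100% = DMSO wells with 750 nM protein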
Target sequence (P20393 whole entry, looked up): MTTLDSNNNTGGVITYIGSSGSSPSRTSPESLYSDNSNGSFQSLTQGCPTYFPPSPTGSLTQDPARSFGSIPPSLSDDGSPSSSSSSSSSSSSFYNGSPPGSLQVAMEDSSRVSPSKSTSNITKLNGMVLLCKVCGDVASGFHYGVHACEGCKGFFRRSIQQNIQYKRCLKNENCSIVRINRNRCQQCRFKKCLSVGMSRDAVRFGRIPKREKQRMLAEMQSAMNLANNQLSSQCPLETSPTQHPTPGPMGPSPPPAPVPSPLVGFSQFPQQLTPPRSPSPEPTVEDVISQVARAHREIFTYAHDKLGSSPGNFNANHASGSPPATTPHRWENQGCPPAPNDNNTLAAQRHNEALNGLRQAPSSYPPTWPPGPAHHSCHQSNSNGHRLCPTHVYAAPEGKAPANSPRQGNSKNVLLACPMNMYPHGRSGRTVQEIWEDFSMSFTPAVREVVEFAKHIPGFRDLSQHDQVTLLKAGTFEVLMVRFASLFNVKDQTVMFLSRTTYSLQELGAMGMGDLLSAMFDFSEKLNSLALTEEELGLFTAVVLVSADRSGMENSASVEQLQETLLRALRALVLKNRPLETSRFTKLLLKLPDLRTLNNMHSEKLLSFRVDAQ
NR2E3 ag confirm = confirmation of human NR2E3 agonists. shares compounds with NR2E3 ag-1. CHO-S mammalian two-hybrid NR2E3-NCOR, luciferase luminescence. hit rate 51% among 2,300. inhibition, % at 3.98 µM;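 active = average inhibition above a cutoff equal to the mean inhibition of all tested compounds plus one SD, cut at about 70% in these data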;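 also: 0% = DMSO in NR2E3 cells and 100% = DMSO in cells lacking NR2E3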
GAL4-VP16 luc = GAL4-VP16 reporter inhibition in NR2E3 agonist counterscreen | inhibition, % at 3.98 µM | CHO-S GAL4-VP16 luciferase reporter, luminescence | hit rate 29% among 2,300 | shares compounds with NR2E3 ag-1;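 active = mean inhibition above a cutoff equal to the average over all tested compounds plus one standard deviation, cut at about 70% in these data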;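 also: luciferase from a UAS reporter driven by GAL4-VP16 transactivation; 0% = DMSO with VP16-transfected cells and 100% = DMSO with cells lacking VP16; higher means less reporter light so more repression of VP16 activity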
Active calls of the source: *; / = not tested or not shown. The list is not random: actives were taken first. Their share in the collection is about 1.4%.

SMILES	NR2E3 ag-1	PG9 binder	NR2E3 ag-2	NR1D1 modulator	NR2E3 ag confirm	GAL4-VP16 luc
Cc1ccc(S(=O)(=O)N(CC(=O)Nc2ccccc2C(=O)O)c2cccc(Cl)c2C)cc1	90*	0	0	-8	98*	37
Cc1ccccc1NC(=O)c1cccc2nc3ccccc3nc12	80*	-2	0	0	96*	67
O=S1(=O)CCOCC(CO)N1Cc1cccc(Br)c1 (stereo unspecified)	/	/	/	3	/	/
COc1cccc(CNc2ncnc3cc(Cl)ccc23)c1	54	0	/	7	84*	68
Cc1ccccc1N=Nc1c(C)[nH]n(C(N)=S)c1=O	58	-5	-5	-1	0	-7
COc1ccc(-c2cc3c(=O)n(CC(=O)NCCCN4CCC(Cc5ccccc5)CC4)ncn3n2)cc1	0	-1	3	6	/	/
CO/N=C(/C(=O)N[C@H]1C(=O)N2C(C(=O)O)=C(COC(N)=O)CSC12)c1ccco1 (stereo partly specified)	/	/	/	1	/	/
CC(=O)c1c(C)[nH]c(C(=O)OCC(=O)Nc2ccc(Cl)cc2[N+](=O)[O-])c1C	86*	-1	-1	-5	96*	89*
CN[C@H]1C[C@H]2c3cc(-c4ccccc4C)ccc3CCN2C[C@H]1[C@H](C)O	/	/	/	-5	/	/
C[N+]1=C(N)NC2=C3CCCCC3n3c(=O)n(-c4ccccc4)c(=O)n3C2C1 (stereo unspecified)	/	/	/	-5	/	/
Cc1ccc(-c2n[nH]c(=S)n2-c2ccccc2)cc1	-12	3	-1	-4	/	/
O=C(CCc1ccccc1)N[C@H]1[C@H](OC(=O)c2ccc3ccccc3n2)CCC[C@@]12C(=O)N(Cc1ccccc1)c1ccccc12	/	/	/	3	/	/
O=C(CSc1nnnn1-c1ccc(O)cc1)Nc1ccc(N2CCOCC2)c(Cl)c1	98*	-3	3	5	98*	32
Clc1ccc2nc(CNc3nc(N4CCOCC4)nc4c3ncn4-c3ccsc3)[nH]c2c1	/	/	/	-2	/	/
O=C(CSc1ccc(-c2ccc(Cl)cc2)nn1)N1CCCc2ccccc21	-9	2	2	1	/	/
CC(C)(C)c1ccc(-n2ncc3c2CCCC3NC(=O)c2cnccn2)cc1 (stereo unspecified)	89*	-1	0	9	59	47
Cn1nccc1C(=O)NC1CCCc2c1cnn2-c1ccc(C(C)(C)C)cc1 (stereo unspecified)	106*	0	0	-4	95*	84*
CC1CCN(C(=O)c2ccc(N3C(=O)C4CCC(C)CC4C3=O)cc2)CC1 (stereo unspecified)	-15	1	0	3	/	/
COc1ccc(-c2coc3c(C(=O)NCC4CCOCC4)cccc23)c(C)c1	71*	0	/	5	60	51
Cc1cc2cc3c(cc2nc1SCC(=O)N1CCCC1)OCCO3	8	0	/	-1	/	/
O=C(Nc1ccc(O)c2c(=O)cc(-c3ccccc3Cl)oc12)c1ccccc1Cl	-5	1	2	1	/	/
CC(C)N(C)c1ncnc2c1ncn2[C@H]1CN(Cc2ccc(-c3ccccc3)cc2)C[C@@H](CO)O1	55	1	/	-1	31	26
Cn1c(=O)c2c(SCC(=O)Nc3ccccc3F)nc(C3CC3)nc2n(C)c1=O	-32	1	-2	1	/	/
C[C@H](O)[C@@H]1CN2CCc3c([nH]c4cccc(-c5ccccc5)c34)[C@@H]2C[C@@H]1N(C)CC1CCCCC1	/	/	/	14	/	/
CC[C@@H]1CCC[C@@H](O)[C@@H](C)C(=O)O[C@H](C)[C@@H](C)C/C=C(C)/C(OC)=C\C(=O)N(C)C([C@@H](C)CC)C(=O)N(C)[C@@H](C(C)C)C(=O)N(C)[C@@H](COC)C(=O)N2CCC[C@H]2C(=O)N(C)[C@@H](C(C)C)C(=O)N2CCC[C@H]2C(=O)O1 (stereo partly specified)	97*	-1	/	-4	98*	91*
SMILES	NR2E3 ag-1	PG9 binder	NR2E3 ag-2	NR1D1 modulator	NR2E3 ag confirm	GAL4-VP16 luc
COc1ccc(N2CCN(c3cc(C)c4cccc(C)c4n3)CC2)cc1	6	2	-1	-1	/	/
Cc1ccc(C2C(C#N)=C(N)SC(N)=C2C#N)c(C)c1	-2	/	10	/	/	/
CC(=O)OCC(=O)[C@@]1(O)[C@@H](C)CC2C3CCC4=CC(=O)C=C[C@]4(C)[C@@]3(F)[C@@H](O)C[C@@]21C (stereo partly specified)	/	/	/	-10	/	/
C=CCn1c(SCC(=O)N2CC(=O)Nc3ccccc32)nc2scc(-c3ccccc3)c2c1=O	-1	-2	0	2	/	/
COc1ccc(-n2c(SCC(=O)Nc3cc(C)c(NC(=O)c4ccccc4)cc3OC)nnc2-c2ccco2)cc1	/	/	/	4	/	/
COc1ccc(-n2nc(C(=O)NCC(=O)Nc3cc(OC)ccc3OC)c3ccccc3c2=O)cc1	-13	0	1	4	/	/
c1ccc(-c2nc(NCC3CCCO3)c3ccccc3n2)nc1 (stereo unspecified)	89*	-1	0	2	-8	2
COc1ccc(CC(=O)Nc2ccncc2Cl)cc1	92*	0	-2	-4	87*	71*
N#Cc1c(NC(=O)CSc2ncn[nH]2)sc2c1CCCCC2	46	-2	2	-3	/	/
Nc1ccc(Oc2ccccc2-c2ccccc2)cc1	48	-2	-2	5	31	37
O=C(NCc1ccc(Cl)cc1)C1C2C=CC3(CN(Cc4ccccc4)C(=O)C13)O2 (stereo unspecified)	/	/	/	-2	/	/
COc1cc(NC(=O)c2cccc3c(-c4cccnc4)coc23)cc(OC)c1OC	51	0	/	-2	13	42
CC(C)N(C)c1ncnc2c1ncn2[C@H]1CN(Cc2ccncc2)C[C@@H](CO)O1	-19	-1	/	-4	/	/
O=[N+]([O-])c1ccc(NS(=O)(=O)c2ccc(Cl)c(Cl)c2)cc1	101*	0	/	-3	99*	91*
COC(=O)c1cccc(Nc2cc(C)nc(-c3ccccc3O)n2)c1	7	0	-1	12	/	/
CNC(=S)NN=C(C)c1ccc(OC)cc1O	72*	-2	/	3	-2	13
OC[C@@H]1CN(Cc2cccc3ccccc23)C[C@H](n2cnc3c(NCc4ccco4)ncnc32)O1	53	-1	/	-8	6	8
CC(=O)OCC(=O)[C@@]12OC(C)(C)O[C@@H]1CC1C3C[C@H](F)C4=CC(=O)C=C[C@]4(C)[C@@]3(F)[C@@H](O)C[C@@]12C (stereo partly specified)	/	/	/	2	/	/
Cc1cc(C(F)(F)F)c(C#N)c(N2CCOCC2)n1	-22	0	-2	-3	/	/
COc1ccccc1N1N=C(c2ccc([N+](=O)[O-])cc2)CC1c1ccccc1 (stereo unspecified)	15	-1	-1	15	/	/
CS(=O)(=O)N1CCc2cc(S(=O)(=O)Nc3ccc4c(c3)OCCO4)ccc21	53	0	0	-4	44	33
